# Experiments:
# [1] = biological target: Cyclin-dependent kinase 1/cyclin B1 (Homo sapiens, UniProt P06493); format: protein-complex assay
# [2] = biological target: CDK2/Cyclin A2 (Homo sapiens, UniProt P24941); experiment: Inhibition of CDK2/cyclin A2 (unknown origin) using FAM-labeled peptide and ATP as substrate preincubated for 10 mins followed by substrate addition by mobility shift assay; format: protein-complex assay
# [3] = tested on: A2058; experiment: Antiproliferative activity against human A2058 cells assessed as reduction in cell viability measured after 96 hrs by Celltiter-Glo luminescent assay; format: functional, cell-based; settings: A2058, 96 h
# How it was run: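 Cells in DMEM (A2058, MRC5) or RPMI 1640 (MV4-11), each with 10% fetal bovine serum and 1% penicillin/streptomycin. Cells were plated in 96-well plates and exposed to serially concentrated compound for 96 h, with DMSO as control. Viability was read by CellTiter-Glo luminescence and IC50 derived.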
# Cyclin-dependent kinase 1/cyclin B1, sequence (P06493 whole entry): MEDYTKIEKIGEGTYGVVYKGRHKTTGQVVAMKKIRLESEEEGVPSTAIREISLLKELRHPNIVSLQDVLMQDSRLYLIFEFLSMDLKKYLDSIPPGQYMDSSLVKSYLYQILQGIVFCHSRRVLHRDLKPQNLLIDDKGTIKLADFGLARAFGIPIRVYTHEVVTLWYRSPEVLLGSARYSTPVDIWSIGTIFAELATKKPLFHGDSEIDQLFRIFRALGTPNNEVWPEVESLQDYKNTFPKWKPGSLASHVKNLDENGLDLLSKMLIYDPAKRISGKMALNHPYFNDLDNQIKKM
# Cyclin-dependent kinase 1/cyclin B1, sequence (P14635 whole entry, further chain): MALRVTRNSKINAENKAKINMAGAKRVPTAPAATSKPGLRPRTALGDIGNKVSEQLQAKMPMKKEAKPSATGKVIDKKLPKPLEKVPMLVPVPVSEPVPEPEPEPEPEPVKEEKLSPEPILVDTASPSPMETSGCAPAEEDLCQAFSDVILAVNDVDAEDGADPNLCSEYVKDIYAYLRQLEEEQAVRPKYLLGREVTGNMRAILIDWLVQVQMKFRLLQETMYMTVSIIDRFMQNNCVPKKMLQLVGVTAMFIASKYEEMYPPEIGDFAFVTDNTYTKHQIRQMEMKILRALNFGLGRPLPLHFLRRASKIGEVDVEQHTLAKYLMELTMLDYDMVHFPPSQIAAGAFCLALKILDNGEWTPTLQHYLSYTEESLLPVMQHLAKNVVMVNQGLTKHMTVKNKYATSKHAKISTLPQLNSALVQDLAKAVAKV
SMILES,IC50 [1] [nM],IC50 [2] [nM],IC50 [3] [nM]
O=C(Nc1ccc(F)cc1)c1n[nH]cc1NC(=O)c1c(F)ccc(-c2ccc(F)nc2)c1F,278,51,6310
Cc1ccc(C(=O)NCCCN2CCOCC2)cc1-c1ccc(F)c(C(=O)Nc2c[nH]nc2C(=O)Nc2ccc(F)cc2)c1F,3690,485,6510
Cc1ccc(-c2ccc(F)c(C(=O)Nc3c[nH]nc3C(=O)Nc3ccc(F)cc3)c2F)cn1,1850,164,
O=C(Nc1ccc(F)cc1)c1n[nH]cc1NC(=O)c1c(F)ccc(-c2cccc(O)c2)c1F,236,26,
COC(=O)c1cccc(-c2ccc(F)c(C(=O)Nc3c[nH]nc3C(=O)Nc3ccc(F)cc3)c2F)c1,496,210,
